According to the array DNA melting data of Ke et al. (doi:10.1101/2024.01.08.574731):

Experiments:
[1] = melting temperature; fluorescence melt of hairpins on a sequencing array, two-state fit, raised by 9.35 °C to match UV melts; conditions: sodium 0.088 M
Procedure, shortened: (§1)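 To match UV melts, fitted temperatures were raised by 9.35 °C. These fits were bootstrapped two-state models that gave melting temperature and folding enthalpy, combined by inverse variance over four replicates. The input was normalised Cy3 fluorescence of library hairpins with annealed Cy3 and quencher oligos on a sequenced MiSeq flow cell, imaged in 50 mM Na-HEPES pH 8.0, 25 mM NaCl in 2.5 °C steps up to 60 °C.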

[2] = folding enthalpy; higher = less favourable; fluorescence melt of hairpins on a sequencing array, two-state fit; conditions: sodium 0.088 M
Procedure, shortened: as §1

Sequence	Tm [1] [°C]	folding enthalpy [2] [kcal/mol]
GATCTTAGGGAAGATC ((((((....))))))	41.5	-26.3
GATCTTATAAAAGATC ((((((....))))))	40	-25.5
GATCTTATGTAAGATC ((((((....))))))	45.2	-36.6
GATCTTATTGAAGATC ((((((....))))))	41.8	-31.5
GATCTTCAAAAAGATC ((((((....))))))	40.4	-27.3
GATCTTCAAAAGATC ((((((...))))))	41	-19.2
GATCTTCACCAAGATC ((((((....))))))	41.9	-35.5
GATCTTCATAAAGATC ((((((....))))))	43.5	-35.6
GATCTTCCGAAAGATC ((((((....))))))	43.2	-29.7
GATCTTCCGCAAGATC ((((((....))))))	42.5	-35.4
GATCTTCCGTAAGATC ((((((....))))))	43.8	-29.8
GATCTTCCTCAAGATC ((((((....))))))	42	-30.1
GATCTTCGAAAAGATC ((((((....))))))	40.5	-24.9
GATCTTCGCAAAGATC ((((((....))))))	45.5	-28.3
GATCTTCGCAAGATC ((((((...))))))	45.4	-33.7
GATCTTCGTAAAGATC ((((((....))))))	44.9	-40.8
GATCTTCTAGAAGATC ((((((....))))))	49.6	-40.9
GATCTTCTGAAAGATC ((((((....))))))	42.1	-25.4
GATCTTCTGCAAGATC ((((((....))))))	42.9	-22
GATCTTGAGAAAGATC ((((((....))))))	45.9	-32.1
GATCTTGATCAAGATC ((((((....))))))	49.7	-40.9
GATCTTGGAAAGATC ((((((...))))))	51.9	-34.5
GATCTTGGACAAGATC ((((((....))))))	50.8	-41.8
GATCTTGGCTAAGATC ((((((....))))))	48.2	-45.1

Sequence	Tm [1] [°C]	folding enthalpy [2] [kcal/mol]
GATCTTGGGTAAGATC ((((((....))))))	43.2	-27.6
GATCTTTACAAGATC ((((((...))))))	46.4	-33.2
GATCTTTACCAAGATC ((((((....))))))	42	-29.9
GATCTTTCCAAAGATC ((((((....))))))	47.3	-32.9
GATCTTTCGCAAGATC ((((((....))))))	43.5	-32.4
GATCTTTGAAAAGATC ((((((....))))))	42.2	-29.4
GATCTTTGAGAAGATC ((((((....))))))	46	-31.6
GATCTTTGCAAGATC ((((((...))))))	46.4	-34.7
GATCTTTGGCAAGATC ((((((....))))))	40	-29
GATCTTTGGGAAGATC ((((((....))))))	45.6	-34.1
GATCTTTGTAAAGATC ((((((....))))))	47.5	-34.3
GATCTTTGTAAGATC ((((((...))))))	45.5	-28.8
GATCTTTTCAAAGATC ((((((....))))))	48.7	-43.6
GATCTTTTGCAAGATC ((((((....))))))	42.8	-34.8
GATCTTTTTAAAGATC ((((((....))))))	49.6	-41.4
GATCTTTTTAAGATC ((((((...))))))	47.1	-32.2
GATCTTTTTGAAGATC ((((((....))))))	46.1	-34.5
GATGACCCGAAAGGGATC (((..(((....))))))	33.2	-11.7
GATGACGAAAGTCAGATC ((((((....)))..)))	52.1	-17.8
GATGACGAAAGTCCGATC ((((((....)))..)))	26.8	-12.8
GATGACGAAAGTCTATC ((((((....))).)))	39	-16.4
GATGACGGAAACGTCATC (((((((....)))))))	67.5	-37.1
GATGAGCCGAAAGGCATC (((..(((....))))))	33.5	-10.2
GATGAGCGAAAGCTATC (((.(((....))))))	35.1	-14.7

Sequence	Tm [1] [°C]	folding enthalpy [2] [kcal/mol]
GATGAGGCGAAAGCCATC (((..(((....))))))	36.3	-13.1
GATGAGGGAAACCTTGTC ((..(((....)))..))	28.1	-15.3
GATGATACGAAAGTAATC (((..(((....))))))	27.5	-16.5
GATGATGGAAACATTATC (((.(((....))).)))	35.5	-30.4
GATGATGGAAACATTGTC ((..(((....)))..))	28.8	-27.9
GATGATGGAAACGTCATC (((((.(....).)))))	46.7	-29.8
GATGCACGAAAGTGGATC (((.(((....))).)))	54.9	-37.5
GATGCCACGAAAGTGATC (((..(((....))))))	20.2	-9.92
GATGCCCCGAAAGGGATC (((..(((....))))))	32.5	-10.3
GATGCCGAAAGGCAATC ((((((....))).)))	53	-13.8
GATGCCGAAAGGCCAATC ((((((....)))..)))	29.4	-8.85
GATGCGCGAAAGCGTATC (((.(((....))).)))	63	-27.8
GATGCGGAAACGCATC ((((((....))))))	68.2	-31.3
GATGCGGCGAAAGCCATC (((..(((....))))))	29.2	-11.6
GATGCGGGAAACTGCATC (((((.(....).)))))	54.7	-42.6
GATGCTGCGAAAGCAATC (((..(((....))))))	29.3	-9.87
GATGCTGGAAACAACATC ((((.((....)).))))	36.2	-31.4
GATGCTGGAAACAGTATC (((.(((....))).)))	47	-33.8
GATGCTGGAAACGGTATC (((.(.(....).).)))	31.2	-22.8
GATGGACGAAAGTCATC (((.(((....))))))	45.7	-17.9
GATGGAGCGAAAGCTATC (((..(((....))))))	30.2	-10.5
GATGGCGAAAGCCGTATC ((((((....)))..)))	43.8	-6.56
GATGGCGAAAGCCTGATC ((((((....)))..)))	33.6	-11
GATGGCGGAAACACCACC (.(((.(....).))).)	30.2	-14.8

Sequence	Tm [1] [°C]	folding enthalpy [2] [kcal/mol]
GATGGCGGAAACGCCGTC ((.((((....)))).))	58.3	-21.4
GATGGCGGAAACGCTGTC ((..(((....)))..))	44	-17.1
GATGGCGGAAACGTCATC ((((.((....)).))))	55.3	-43.7
GATGGGCCGAAAGGCATC (((..(((....))))))	34.8	-9.87
GATGGGGGAAACCCCGTC ((.((((....)))).))	52.7	-24.7
GATGGGGGAAACCCTGTC ((..(((....)))..))	33.2	-22.5
GATGGTGGAAACACCATC (((((((....)))))))	65.1	-39.4
GATGTACGAAAGTAGATC (((.(((....))).)))	44	-30.5
GATGTCCGAAAGGATATC (((.(((....))).)))	52.3	-35.6
GATGTCGAAAGACATC ((((((....))))))	66.3	-36.3
GATGTCGGAAACGACACC (.(((((....))))).)	40.4	-11.4
GATGTGCCGAAAGGCATC (((..(((....))))))	36.1	-8.04
GATGTGGCGAAAGCCATC (((..(((....))))))	38.5	-8.76
GATGTGGGAAACCACATC (((((((....)))))))	60.9	-42.1
GATGTGGGAAACCGCATC ((((.((....)).))))	51.9	-46.4
GATGTTGGAAACAATATC (((.(((....))).)))	37.5	-27.1
GATGTTGGAAACAATGTC ((..(((....)))..))	31.1	-17.1
GATGTTGGAAACAGCATC ((((.((....)).))))	45.5	-25
GATTACCGAAAGGTTATC (((.(((....))).)))	42.4	-26.1
GATTACGAAAGTAGAATC ((((((....)))..)))	27.4	-14.4
GATTACGGAAACGTAATC (((((((....)))))))	55.5	-50.2
